From publication PMC10150327 (NAR Cancer, 2023)

Legend:
RPA–ssDNA interaction = RPA–ssDNA interaction (Homo sapiens, UniProt P27694); details: cited from earlier work
RAD52–ssDNA interaction = molecular target: T1, RAD52–ssDNA interaction (Homo sapiens, UniProt P43351); details: cited from earlier work
T1 sequence (P43351 1-418): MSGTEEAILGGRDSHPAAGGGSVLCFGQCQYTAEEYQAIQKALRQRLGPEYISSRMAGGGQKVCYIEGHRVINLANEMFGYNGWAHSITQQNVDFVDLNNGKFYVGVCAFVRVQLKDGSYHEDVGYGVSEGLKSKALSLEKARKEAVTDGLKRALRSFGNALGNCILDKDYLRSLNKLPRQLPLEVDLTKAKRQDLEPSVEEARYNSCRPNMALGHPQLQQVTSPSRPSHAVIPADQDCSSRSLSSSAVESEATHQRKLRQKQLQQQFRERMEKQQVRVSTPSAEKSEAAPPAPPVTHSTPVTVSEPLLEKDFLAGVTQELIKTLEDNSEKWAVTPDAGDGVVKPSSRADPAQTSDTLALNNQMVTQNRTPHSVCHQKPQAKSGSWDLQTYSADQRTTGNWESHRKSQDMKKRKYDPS

[1] = tested on: association of RAD52 with parental ssDNA; test: In situ proximity ligation assay; type: cell-based; details: after HU treatment
Procedure, shortened: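 Parental DNA was labelled with 50 μM IdU for 20 h, then 2 h in fresh DMEM before treatment. Cells were Triton-permeabilised (0.5%, 10 min, 4°C), fixed in 3% formaldehyde/2% sucrose and blocked in 3% BSA. Probes: rabbit anti-RAD52 (1:150) plus mouse anti-IdU (1:10), then PLA probes, each 1 h at 37°C. Ligation and rolling-circle amplification used a TRITC oligo. Single-antibody controls were included; spots per cell given as mean ± SE.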

MRC5SV40 fibroblasts = test: Neutral comet assay, HU-induced DSBs; type: cell-based, human; details: HU 24 h, inhibitor 30 min before HU
BRCA2-depleted cells = details: cited from earlier work
MRC5 SV40 cells = test: Native IdU assay, nascent ssDNA; type: cell-based, human; details: 2 mM HU, short treatment
[2] = tested on: complemented cell line (HA); details: cited from earlier work
EUFA423F = details: cited from earlier work
mass photometry = molecular target: the molecule itself; test: mass photometry

Chain of RPA–ssDNA interaction (P27694 whole entry): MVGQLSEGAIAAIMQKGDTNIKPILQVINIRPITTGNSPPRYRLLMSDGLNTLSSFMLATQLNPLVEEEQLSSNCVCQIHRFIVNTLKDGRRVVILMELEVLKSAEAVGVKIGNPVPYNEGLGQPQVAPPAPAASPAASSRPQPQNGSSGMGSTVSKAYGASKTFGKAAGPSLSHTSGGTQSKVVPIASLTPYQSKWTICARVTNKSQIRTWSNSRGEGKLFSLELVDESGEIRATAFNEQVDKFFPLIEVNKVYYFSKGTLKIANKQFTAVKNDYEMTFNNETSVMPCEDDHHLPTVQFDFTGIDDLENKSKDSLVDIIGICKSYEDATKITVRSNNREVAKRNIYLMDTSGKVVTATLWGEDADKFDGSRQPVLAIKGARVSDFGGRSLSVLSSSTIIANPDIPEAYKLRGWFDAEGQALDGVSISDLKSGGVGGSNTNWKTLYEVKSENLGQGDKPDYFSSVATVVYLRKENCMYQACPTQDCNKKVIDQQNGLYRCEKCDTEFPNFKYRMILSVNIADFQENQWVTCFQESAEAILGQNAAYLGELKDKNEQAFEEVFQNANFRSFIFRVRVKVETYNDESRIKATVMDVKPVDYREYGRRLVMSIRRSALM
Chain of RPA–ssDNA interaction (P15927 whole entry partner): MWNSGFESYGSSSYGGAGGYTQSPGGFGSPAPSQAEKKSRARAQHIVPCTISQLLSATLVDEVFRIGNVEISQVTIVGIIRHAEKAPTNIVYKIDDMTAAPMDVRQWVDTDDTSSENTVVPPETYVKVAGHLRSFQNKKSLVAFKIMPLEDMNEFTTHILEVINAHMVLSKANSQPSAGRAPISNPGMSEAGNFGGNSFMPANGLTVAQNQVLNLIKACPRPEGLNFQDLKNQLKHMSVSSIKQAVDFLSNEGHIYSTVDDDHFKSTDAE
Chain of RPA–ssDNA interaction (P35244 whole entry partner): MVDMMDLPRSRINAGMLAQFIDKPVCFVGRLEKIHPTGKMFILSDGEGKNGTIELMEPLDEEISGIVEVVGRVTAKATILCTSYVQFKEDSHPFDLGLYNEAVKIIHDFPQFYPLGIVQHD

Molecule: O=C(O[C@@H]1Cc2c(O)cc(O)cc2O[C@@H]1c1cc(O)c(O)c(O)c1)c1cc(O)c(O)c(O)c1 [EGCG, epigallocatechin gallate]
- Effect on ssDNA binding to RPA (RPA–ssDNA interaction): also inhibited the RPA–ssDNA interaction

Molecule: Oc1cc(O)c2c(c1)O[C@H](c1cc(O)c(O)c(O)c1)[C@H](O)C2 [EGC, epigallocatechin]
- Competition with ssDNA binding to RAD52 (RAD52–ssDNA interaction): competed with ssDNA binding to RAD52
- Specificity for RAD52 (RAD52–ssDNA interaction): highly specific to RAD52
- Association of RAD52 with parental ssDNA (PLA spots per cell) [1]: supressed
- DSBs formation (tail moment) in HU-treated cells (MRC5SV40 fibroblasts): significantly reduced
- Toxicity to BRCA2-depleted cells (BRCA2-depleted cells): selectively toxic
- Exposure of nascent ssDNA (native anti-IdU IF) (MRC5 SV40 cells): significantly increased the level of ssDNA

Molecule: C[C@]1(c2nc3c(C(N)=O)cccc3[nH]2)CCCN1 [veliparib]
- Sensitivity of complemented cell line (HA) [2]: resistant
- Sensitivity of EUFA423F cells (EUFA423F): sensitive

Molecule: CO[C@@]12[C@H](COC(N)=O)C3=C(C(=O)C(C)=C(N)C3=O)N1C[C@@H]1N[C@@H]12 [mitomycin C]
- Sensitivity of complemented cell line (HA) [2]: resistant

B1: 6xHis-tagged human RAD52 (wild type) (natural protein)
chain: MSGTEEAILGGRDSHPAAGGGSVLCFGQCQYTAEEYQAIQKALRQRLGPEYISSRMAGGGQKVCYIEGHRVINLANEMFGYNGWAHSITQQNVDFVDLNNGKFYVGVCAFVRVQLKDGSYHEDVGYGVSEGLKSKALSLEKARKEAVTDGLKRALRSFGNALGNCILDKDYLRSLNKLPRQLPLEVDLTKAKRQDLEPSVEEARYNSCRPNMALGHPQLQQVTSPSRPSHAVIPADQDCSSRSLSSSAVESEATHQRKLRQKQLQQQFRERMEKQQVRVSTPSAEKSEAAPPAPPVTHSTPVTVSEPLLEKDFLAGVTQELIKTLEDNSEKWAVTPDAGDGVVKPSSRADPAQTSDTLALNNQMVTQNRTPHSVCHQKPQAKSGSWDLQTYSADQRTTGNWESHRKSQDMKKRKYDPS
- stoichiometry N (mass photometry): 10
